Source: ChEMBL document CHEMBL5058577, “EUbOPEN Chemogenomics Library 2 (Multiplex)” (2022)

Test system: HEK-293T
Assay: Multiplex assay against HEK293T
Assay type: toxicity, cell-based
Settings: human
Outline: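 Cells stained live at seeding with Hoechst33342, BioTracker Green Microtubule Cytoskeleton Dye, MitoTracker Red and Annexin V Alexa Fluor 680 were imaged on a CQ1 microscope at 37°C and 5% CO2 after compound addition. Their classification by CellPathfinder machine-learning gating ran from Hoechst high-intensity objects versus normal cells, to healthy, pyknosed or fragmented nuclei among normal cells, to mitotic or apoptotic among pyknosed cells. Tubulin, mitochondrial-mass and membrane-permeability phenotypes are per cents of healthy-nucleus cells.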

[1] = 12 h, 1 µM, compound concentration 1 uM, replicate 1
[2] = 12 h, 1 µM, compound concentration 1 uM, replicate 2
[3] = 12 h, 10 µM, compound concentration 10 uM, replicate 1
[4] = 12 h, 10 µM, compound concentration 10 uM, replicate 2
[5] = 24 h, 1 µM, compound concentration 1 uM, replicate 1
[6] = 24 h, 1 µM, compound concentration 1 uM, replicate 2
[7] = 24 h, 10 µM, compound concentration 10 uM, replicate 1
[8] = 24 h, 10 µM, compound concentration 10 uM, replicate 2
[9] = 48 h, 1 µM, compound concentration 1 uM, replicate 1
[10] = 48 h, 1 µM, compound concentration 1 uM, replicate 2
[11] = 48 h, 10 µM, compound concentration 10 uM, replicate 1
[12] = 48 h, 10 µM, compound concentration 10 uM, replicate 2

O=c1nc2[nH]c3ccccc3nc-2c(=O)[nH]1 [ALLOXAZINE]
Population Apoptotic (%) [1]: 27%
Population Fragmented Nuclei (%) [1]: 8%
Population Healthy Nuclei (%) [1]: 77%
Population Hoechst High Intensity Objects (%) [1]: 8%
Population Membrane Permeable-Phenotype (%) [1]: 0%
Population Mitochondria Different-Phenotype (%) [1]: 44%
Population Mitotic Cells (%) [1]: 72%
Population Normal (%) [1]: 91%
Population Pyknosed Nuclei (%) [1]: 13%
Population Tubulin-Different-Phenotype (%) [1]: 33%
Total Cell Count [1]: 377
Population Apoptotic (%) [2]: 44%
Population Fragmented Nuclei (%) [2]: 4%
Population Healthy Nuclei (%) [2]: 79%
Population Hoechst High Intensity Objects (%) [2]: 7%
Population Mitochondria Different-Phenotype (%) [2]: 66%
Population Mitotic Cells (%) [2]: 55%
Population Normal (%) [2]: 92%
Population Pyknosed Nuclei (%) [2]: 15%
Population Tubulin-Different-Phenotype (%) [2]: 25%
Total Cell Count [2]: 345
Population Apoptotic (%) [3]: 40%
Population Fragmented Nuclei (%) [3]: 10%
Population Healthy Nuclei (%) [3]: 71%
Population Hoechst High Intensity Objects (%) [3]: 5%
Population Membrane Permeable-Phenotype (%) [3]: 0%
Population Mitochondria Different-Phenotype (%) [3]: 53%
Population Mitotic Cells (%) [3]: 59%
Population Normal (%) [3]: 94%
Population Pyknosed Nuclei (%) [3]: 18%
Population Tubulin-Different-Phenotype (%) [3]: 31%
Total Cell Count [3]: 362
Population Apoptotic (%) [4]: 60%
Population Fragmented Nuclei (%) [4]: 8%
Population Healthy Nuclei (%) [4]: 70%
Population Hoechst High Intensity Objects (%) [4]: 15%
Population Mitochondria Different-Phenotype (%) [4]: 67%
Population Mitotic Cells (%) [4]: 40%
Population Normal (%) [4]: 84%
Population Pyknosed Nuclei (%) [4]: 20%
Population Tubulin-Different-Phenotype (%) [4]: 20%
Total Cell Count [4]: 323
Population Apoptotic (%) [5]: 22%
Population Fragmented Nuclei (%) [5]: 10%
Population Healthy Nuclei (%) [5]: 76%
Population Hoechst High Intensity Objects (%) [5]: 4%
Population Membrane Permeable-Phenotype (%) [5]: 0%
Population Mitochondria Different-Phenotype (%) [5]: 24%
Population Mitotic Cells (%) [5]: 77%
Population Normal (%) [5]: 95%
Population Pyknosed Nuclei (%) [5]: 12%
Population Tubulin-Different-Phenotype (%) [5]: 19%
Total Cell Count [5]: 504
Population Apoptotic (%) [6]: 33%
Population Fragmented Nuclei (%) [6]: 7%
Population Healthy Nuclei (%) [6]: 83%
Population Hoechst High Intensity Objects (%) [6]: 7%
Population Mitochondria Different-Phenotype (%) [6]: 41%
Population Mitotic Cells (%) [6]: 66%
Population Normal (%) [6]: 92%
Population Pyknosed Nuclei (%) [6]: 8%
Population Tubulin-Different-Phenotype (%) [6]: 12%
Total Cell Count [6]: 391
Population Apoptotic (%) [7]: 27%
Population Fragmented Nuclei (%) [7]: 9%
Population Healthy Nuclei (%) [7]: 77%
Population Hoechst High Intensity Objects (%) [7]: 6%
Population Membrane Permeable-Phenotype (%) [7]: 0%
Population Mitochondria Different-Phenotype (%) [7]: 34%
Population Mitotic Cells (%) [7]: 72%
Population Normal (%) [7]: 93%
Population Pyknosed Nuclei (%) [7]: 12%
Population Tubulin-Different-Phenotype (%) [7]: 21%
Total Cell Count [7]: 491
Population Apoptotic (%) [8]: 50%
Population Healthy Nuclei (%) [8]: 72%
Population Hoechst High Intensity Objects (%) [8]: 15%
Population Mitochondria Different-Phenotype (%) [8]: 48%
Population Mitotic Cells (%) [8]: 50%
Population Normal (%) [8]: 84%
Population Pyknosed Nuclei (%) [8]: 17%
Population Tubulin-Different-Phenotype (%) [8]: 16%
Total Cell Count [8]: 371
Population Apoptotic (%) [9]: 32%
Population Fragmented Nuclei (%) [9]: 14%
Population Healthy Nuclei (%) [9]: 77%
Population Hoechst High Intensity Objects (%) [9]: 3%
Population Membrane Permeable-Phenotype (%) [9]: 1%
Population Mitochondria Different-Phenotype (%) [9]: 18%
Population Mitotic Cells (%) [9]: 67%
Population Normal (%) [9]: 96%
Population Pyknosed Nuclei (%) [9]: 8%
Population Tubulin-Different-Phenotype (%) [9]: 13%
Total Cell Count [9]: 773
Population Apoptotic (%) [10]: 27%
Population Fragmented Nuclei (%) [10]: 11%
Population Healthy Nuclei (%) [10]: 82%
Population Hoechst High Intensity Objects (%) [10]: 4%
Population Membrane Permeable-Phenotype (%) [10]: 0%
Population Mitochondria Different-Phenotype (%) [10]: 26%
Population Mitotic Cells (%) [10]: 72%
Population Normal (%) [10]: 95%
Population Pyknosed Nuclei (%) [10]: 6%
Population Tubulin-Different-Phenotype (%) [10]: 12%
Total Cell Count [10]: 636
Population Apoptotic (%) [11]: 29%
Population Fragmented Nuclei (%) [11]: 15%
Population Healthy Nuclei (%) [11]: 76%
Population Hoechst High Intensity Objects (%) [11]: 3%
Population Membrane Permeable-Phenotype (%) [11]: 0%
Population Mitochondria Different-Phenotype (%) [11]: 17%
Population Mitotic Cells (%) [11]: 70%
Population Normal (%) [11]: 96%
Population Pyknosed Nuclei (%) [11]: 7%
Population Tubulin-Different-Phenotype (%) [11]: 11%
Total Cell Count [11]: 700
Population Apoptotic (%) [12]: 48%
Population Fragmented Nuclei (%) [12]: 14%
Population Healthy Nuclei (%) [12]: 78%
Population Hoechst High Intensity Objects (%) [12]: 4%
Population Mitochondria Different-Phenotype (%) [12]: 28%
Population Mitotic Cells (%) [12]: 51%
Population Normal (%) [12]: 95%
Population Pyknosed Nuclei (%) [12]: 6%
Population Tubulin-Different-Phenotype (%) [12]: 14%
Total Cell Count [12]: 531
